# Assay outcomes (PubChem BioAssay)
# Only some compounds are listed: those with a hit (about 3% of all), similar ones and a draw of the others.
# M4 ag: CHRM4 agonism in calcium assay | 0.14% of 360,000 active | activation, % at 3 µM | P08173 | CHO-K1 hM4/Gqi5, Fluo-8 calcium fluorescence; vehicle 0%, full acetylcholine response 100%;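 active = activation above the run mean over all test wells plus 3 SD, cut at about 32% in these data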;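 note: peak over basal fluorescence ratio per well then scaled between controls; 0% = DMSO wells and 100% = acetylcholine at EC100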
# TAAR1 ag: agonists of human TAAR1; Q96RJ0; CHO RD-HGA16 TAAR1, Fluo-8 calcium fluorescence; vehicle wells 0%, saturating PEA agonist 100%; activation, % at 3 µM; 0.99% of 360,000 active; AID 624467;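 active = activation above the mean activation of all test compounds in the run plus 3 SD, cut at about 38% in these data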
# Target sequence (Q96RJ0 whole entry, looked up): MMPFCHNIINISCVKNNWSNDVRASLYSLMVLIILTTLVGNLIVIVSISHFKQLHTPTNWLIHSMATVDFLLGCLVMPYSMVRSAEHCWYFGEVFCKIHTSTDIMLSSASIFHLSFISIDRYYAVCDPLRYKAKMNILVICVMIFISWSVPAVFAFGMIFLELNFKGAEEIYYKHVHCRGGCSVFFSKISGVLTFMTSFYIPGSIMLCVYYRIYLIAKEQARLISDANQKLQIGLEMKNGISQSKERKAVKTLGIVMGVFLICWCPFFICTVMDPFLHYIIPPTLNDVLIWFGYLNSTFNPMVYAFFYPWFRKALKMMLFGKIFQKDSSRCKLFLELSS
#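 test system = CHO RD-HGA16 cells carrying human TAAR1 plus Gα16 | schedule = 17-24 h seeding, 75 min 37 °C dye, 30 min RT | compound dosing = 3 µM single concentration | control set = DMSO and PEA EC100 | replicates = n 1 | signal = Fluo-8 fluorescence, 5 s baseline then 140 s kinetic read | measure = percent activation vs PEA EC100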
# M4 PAM: potentiates acetylcholine response at human M4 receptor | P08173 | CHO-K1 hM4/Gqi5, Fluo-8 calcium fluorescence, ACh EC20; 0% = ACh EC20, 100% = maximal ACh | activation, % at 3 µM | 0.4% of 360,000 active | AID 624126;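 active = activation above its plate's cutoff, the mean activation of sample wells plus 3 SD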
# CHRM4 antagonist: CHRM4 antagonism in calcium assay; P08173; CHO-hM4 cells, ACh EC80, Fluo-8 calcium fluorescence; inhibition, % at 3 µM; 0.73% of 360,000 active; AID 624125;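 active = inhibition above its plate's cutoff, the mean inhibition of sample wells plus 3 SD, cut at about 27% in these data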;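 note: 0% = acetylcholine EC80 with DMSO and 100% = DMSO without agonist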
# TAAR1 antagonist: antagonists of human TAAR1; inhibition, % at 3 µM; Q96RJ0; CHO RD-HGA16 TAAR1, Fluo-8 calcium fluorescence, antagonist; 1.5% of 360,000 active;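 active = inhibition above a per-plate cutoff, the mean inhibition of test compounds on that plate plus 3 SD, cut at about 49% in these data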;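 note: 0% = DMSO plus EC80 beta-PEA response and 100% = DMSO alone without agonist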
#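 Material: RD-HGA16 CHO cells with stable hTAAR1 and Gα16; Dosing: single nominal final test compound concentration of 3 µM; Schedule: seeding 17-24 h prior, 75-min 37 °C, 30-min RT dye loading; Detection: kinetic Fluo-8 calcium fluorescence measurement; Measure: % inhibition from peak post-agonist over basal fluorescence ratio; Benchmarks: vehicle and agonist controls.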
# nonsel antag count: nonselective antagonist in TAAR1 antagonist counter-screen. shares compounds with TAAR1 antagonist. inhibition, % at 3 µM. AID 651780. 77% of 2,400 active. counterscreen cell line, calcium fluorescence, antagonist mode; in the data active = inhibition above about 22%;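 note: CHO-Ga16 host cells stimulated with ATP at an EC80 level; 0% = agonist EC80 plus vehicle and 100% = vehicle without agonist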
# TAAR1 ant conf: human TAAR1 antagonism, confirmed; AID 651785; inhibition, % at 3 µM; TAAR1-expressing cells, fluorescence antagonist read-out; 40% of 2,400 active; shares compounds with TAAR1 antagonist; in the data active = inhibition above about 49%;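 note: CHO-Ga16 host cells challenged with agonist PEA near its EC80; 0% = agonist at EC80 plus vehicle and 100% = vehicle with no agonist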
# Ga16 nonsel ag: nonselective Ga16 agonist in TAAR1 antagonist counter-screen | shares compounds with TAAR1 antagonist | Ga16-expressing cells, calcium fluorescence, agonist counterscreen | activation, % at 3 µM | 18% of 2,400 active; in the data active = activation above about 12%;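 note: 0% = vehicle wells and 100% = saturating stimulus response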
# TAAR1 ag counter: TAAR1 agonism, antagonist counter-screen. shares compounds with TAAR1 antagonist. hTAAR1 cell line, fluorescence activation, agonist mode. activation, % at 3 µM. 2% of 2,400 active. AID 651955; in the data active = activation above about 37%;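 note: CHO cells stably expressing TAAR1 with calcium dye readout; 0% = DMSO vehicle and 100% = full agonist response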
# Starred values were filed as active, the others as inactive; . = no result given.
SMILES,M4 ag,TAAR1 ag,M4 PAM,CHRM4 antagonist,TAAR1 antagonist,nonsel antag count,TAAR1 ant conf,Ga16 nonsel ag,TAAR1 ag counter
CCOc1ccc(C(=O)Nc2c(C(N)=O)oc3ccccc23)cc1,10.1,3.3,0.1,-5.4,14.8,.,.,.,.
Cc1cc(C)c2c3c(oc2n1)C(=O)N(c1cccc(Cl)c1)CC(=O)N3,0.7,16.8,-5.6,-1.9,-14.4,.,.,.,.
COc1ccc(-c2c(C#Cc3ccsc3)c3cc(-c4ccc(C(N)=O)cc4)ccc3n2C)cc1,1.7,4.8,-1.4,-2.4,102.3*,11.6,90.4*,-0.5,0.2
CCn1c(=O)c(C(=O)NCc2ccccc2)c(O)c2ccccc21,0.0,-0.8,-2.9,-9.5,-15.4,.,.,.,.
Cc1ccc(C(=O)CSc2nc3c([nH]2)c(=O)n(C)c(=O)n3C)cc1,0.3,4.9,13.5,-12.3,-11.6,.,.,.,.
O=C(c1ccc(S(=O)(=O)Nc2cccc(C(F)(F)F)c2)cc1)N1CCOCC1,6.6,5.2,-6.9,10.2,4.8,.,.,.,.
CC(=O)N1CCN(CC(=O)Nc2cc(S(=O)(=O)N3CCCCC3)ccc2C)CC1,1.5,1.4,5.7,-5.8,8.1,.,.,.,.
N#C/C(=C\Nc1ccccc1O)c1nc2ccccc2o1,18.1,8.9,-30.2,14.8,87.4*,48.2*,73.4*,10.3,13.4
COc1cc(-n2c(C)cc(O)cc2=O)ccc1Cl,.,0.5,.,.,-11.7,.,.,.,.
O=c1c2ccc([N+](=O)[O-])cc2ncn1CCOc1ccccc1,20.5,15.7,-19.9,7.5,77.1*,26.4*,61.8*,10.1,8.5
Cc1c(-c2ccccc2)nc2ccccc2c1C(=O)OCC(=O)Nc1ncc(C(F)(F)F)cc1Cl,3.4,5.0,-12.6,-1.7,53.4*,14.3,27.7,4.6,9.6
CCC(=O)N1CCN=C1SCc1c(F)cccc1Cl,0.3,-0.6,3.7,7.0,-20.9,.,.,.,.
C=CCNC(=O)c1ccccc1NC(=O)c1ccc(Cl)c(S(=O)(=O)Nc2ccccc2)c1,16.9,18.1,2.7,1.8,54.6*,27.9*,46.0,6.9,12.6
CN(CC(=O)Nc1c(Cl)cccc1Cl)C(=O)c1cc(-c2cccs2)nn1-c1ccccc1,10.7,2.5,-9.3,7.8,24.7,.,.,.,.
COc1cc(NC(=O)N2CCc3nc(NCc4cccc(Oc5ccccc5)c4)ncc3C2)cc(OC)c1OC,12.6,4.4,-12.1,4.2,25.5,.,.,.,.
O=C(Nc1ccc(-c2noc(CCc3ccccc3)n2)cc1)c1cccnc1,13.4,24.0,-9.9,2.0,69.3*,36.8*,51.4*,14.0*,14.1
COC(=O)C1=C(C)N(CC(C)C)C(=S)NC1c1cccc(OC)c1 (stereo unspecified),.,-0.9,.,.,21.7,.,.,.,.
COc1ccc(N2CCN(CC(=O)Nc3ccccc3C(=O)NC(C)c3ccccc3)CC2)cc1 (stereo unspecified),15.6,16.2,-9.7,-6.8,60.5*,14.6,38.8,7.3,16.3
CCCCCC(=O)NC1CCCCN(C)C1=O (stereo unspecified),.,3.3,.,.,-25.9,.,.,.,.
CC(C)(C)S(=O)(=O)N1C[C@@H]2CC(=O)C=C2[C@H]1CCO,.,1.5,.,.,-23.3,.,.,.,.
O=C(CN1CCC(n2nnc3cc(F)ccc32)CC1)NC1CC1,0.6,0.0,8.1,-1.7,1.5,.,.,.,.
COc1ccccc1N(C)S(=O)(=O)c1ccc(C(=O)N(C)Cc2ccc(Cl)s2)cc1,13.3,14.5,1.7,-5.3,51.0*,26.8*,37.5,8.1,6.6
Cc1ccccc1Cn1nnc(C(=O)Nc2ccc3c(c2)OCCO3)c1N,4.2,5.3,-4.3,-7.7,12.6,.,.,.,.
COc1ccccc1Nc1nc(NCCO)nc(N)c1[N+](=O)[O-],5.9,20.6,-1.0,1.0,8.8,.,.,.,.
Cc1cc(N2CCNC[C@@H]2C)ccc1N1C[C@@H](C)O[C@@H](C)C1,.,3.1,.,.,-4.8,.,.,.,.
SMILES,M4 ag,TAAR1 ag,M4 PAM,CHRM4 antagonist,TAAR1 antagonist,nonsel antag count,TAAR1 ant conf,Ga16 nonsel ag,TAAR1 ag counter
Cc1cc(/C=N/NC(N)=S)c(C)n1-c1ccc(Br)cc1,-1.3,1.9,-3.3,5.8,95.3*,15.4,92.2*,12.1*,16.7
CC(C)(C)c1ccc(S(=O)(=O)N2C=CC(C(F)(F)F)=NCC2)cc1,3.2,9.3,4.1,-3.4,-2.2,.,.,.,.
COc1ccc(/C=N/NC(=O)c2cccnc2)cc1COc1ccc([N+](=O)[O-])c(C)c1,11.4,15.8,-6.7,1.1,63.7*,38.3*,53.3*,11.7*,11.1
CCNC(=S)NNC(=O)c1cc(-c2ccc(OC)cc2)nc2ccccc12,4.7,0.0,-3.0,-3.4,11.1,.,.,.,.
COc1cccc(/C=C(/C(=O)OCC(N)=O)c2ccccc2)c1,1.0,10.3,3.8,-7.1,105.0*,1.1,-2.5,2.0,4.9
COc1ccccc1CNC(=O)COC(=O)c1cccnc1SCC(=O)NCc1ccccc1OC,13.6,12.7,-15.7,4.8,74.6*,30.6*,51.5*,7.5,6.4
O=C(NCC1CCCCC1)c1ccc2nc([C@@H]3O[C@H](CO)[C@H](O)[C@H](O)[C@H]3O)[nH]c2c1,0.0,0.4,6.7,-7.2,7.7,.,.,.,.
COc1ccc(-c2cc(-c3nnc(COC(=O)C4CC4C)o3)c3ccccc3n2)cc1OC (stereo unspecified),8.5,10.8,-14.1,14.1,65.3*,21.3,41.5,5.2,1.2
O=C(N/N=C/c1cccc(OC(=O)c2ccccc2Cl)c1)c1cccnc1,15.3,14.2,-3.4,-3.6,54.0*,20.9,32.5,9.3,12.4
Cc1oc2cc(O)cc(C)c2c(=O)c1-c1cnn(-c2ccccc2)c1,8.2,4.2,3.5,1.2,57.5*,32.9*,44.6,8.2,4.5
